Broadly, the IC50 is the midpoint of a concentration-inhibition curve. As usually defined, the pKa is the pH at which an ionisable group is half protonated. A lower pKa goes with a group that gives up its proton readily.

Data set [1] is described as follows: Selectivity ratio of IC50 for MEF to IC50 for human Jurkat T cells. The data set is classed as cell-based. The settings on record: mouse (MEF) and human (Jurkat T cells), read-out: Ratio IC50.
The nature of data set [2]: Antiproliferative activity against human Jurkat T cells after 72 hrs by MTT assay. The data set is classed as functional, cell-based. An outline of the steps:
(§1)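 HeLa and SK-MEL2 grown in DMEM, Jurkat in RPMI 1640, each with 10% FBS and penicillin-streptomycin, at 37 °C and 5% CO2. Adherent cells seeded at 2000/well and left to recover overnight; Jurkat seeded at 5000/well with no recovery. Compound added in DMSO (0.1% final), then 72 h incubation and MTT readout.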

Data set [3] relates to HeLa. The experiment in a line: Antiproliferative activity against human HeLa cells after 72 hrs by MTT assay. The format is functional, cell-based. An outline of the steps: as §1
For orientation: Tetrazolium assays rely on reduction of a dye to a coloured formazan, in cell work by metabolically active cells.

Data set [4] is described as follows: Half life in RPMI media at 10 uM by HPLC analysis. The format is physicochemical. An outline of the steps:
(§2)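 Compound added from DMSO stock to pre-heated RPMI 1640 (1.8 mL) plus 0.2 mL human AB male serum or FBS, or to 2 mL RPMI alone, at final 1 or 10 μM. Samples analysed by HPLC at pH 9.5 (formic acid/ammonia in acetonitrile/water), with conversion taken from the substrate/internal standard peak ratio. Run in triplicate; half-lives ± SD.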

In data set [5] the test system is MEF. The experiment in a line: Antiproliferative activity against MEF after 72 hrs by MTT assay. The format is cell-based. The following applies: Mus musculus.
Data set [6] deals with SK-MEL-2. The experiment in a line: Antiproliferative activity against human SK-MEL-2 cells after 72 hrs by MTT assay in presence of 5% FBS. The format is functional, cell-based. The settings on record: SK-MEL-2, 72 h. An outline of the steps: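 SK-MEL2 grown with reduced serum (5% FBS) to slow proliferation. Compounds added in DMSO (0.1% final), followed by a 72 h MTT proliferation assay.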

Data set [7] can be described thus: Half life in RPMI media at 10 uM by HPLC analysis in presence of human blood serum. The format is ADME. An outline of the steps:
as §2

Data set [8] is described as follows: Antiproliferative activity against human Jurkat T cells assessed as DNA synthesis level after 24 hrs by thymidine incorporation assay. The data set is classed as functional, cell-based. The essentials:
(§3)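 Cells kept at 37 °C, 5% CO2 with penicillin-streptomycin and 10% FBS. Adherent lines seeded at 2000 cells/well and left to recover overnight; Jurkat seeded at 5000 cells/well with no recovery period. Compound added in DMSO (0.1% final, vehicle-only control) at 0.001–100 nM over 10 wells. DNA synthesis read out after 24 h. Mean IC50 from at least 3 independent assays.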

The test system of data set [9] is Jurkat. The experiment in a line: Immunosuppressive activity in human Jurkat T cells assessed as inhibition of IL-2 transcription. The format is functional, cell-based.
Data set [10] concerns HeLa. The experiment in a line: Antiproliferative activity against human HeLa cells assessed as DNA synthesis level after 24 hrs by thymidine incorporation assay. The format is functional, cell-based. The essentials: as §3
For orientation: Uptake of a labelled nucleoside into DNA is a usual measure of proliferation.

Data set [11] in a line: Half life in RPMI media at 1 uM by HPLC analysis in presence of fetal bovine serum. The data set is classed as ADME. The following applies: cattle. The essentials: as §2
For data set [12], the target named is T1, DNA polymerase subunit gamma-1 (Homo sapiens, UniProt P54098).
T1 sequence (P54098 whole entry): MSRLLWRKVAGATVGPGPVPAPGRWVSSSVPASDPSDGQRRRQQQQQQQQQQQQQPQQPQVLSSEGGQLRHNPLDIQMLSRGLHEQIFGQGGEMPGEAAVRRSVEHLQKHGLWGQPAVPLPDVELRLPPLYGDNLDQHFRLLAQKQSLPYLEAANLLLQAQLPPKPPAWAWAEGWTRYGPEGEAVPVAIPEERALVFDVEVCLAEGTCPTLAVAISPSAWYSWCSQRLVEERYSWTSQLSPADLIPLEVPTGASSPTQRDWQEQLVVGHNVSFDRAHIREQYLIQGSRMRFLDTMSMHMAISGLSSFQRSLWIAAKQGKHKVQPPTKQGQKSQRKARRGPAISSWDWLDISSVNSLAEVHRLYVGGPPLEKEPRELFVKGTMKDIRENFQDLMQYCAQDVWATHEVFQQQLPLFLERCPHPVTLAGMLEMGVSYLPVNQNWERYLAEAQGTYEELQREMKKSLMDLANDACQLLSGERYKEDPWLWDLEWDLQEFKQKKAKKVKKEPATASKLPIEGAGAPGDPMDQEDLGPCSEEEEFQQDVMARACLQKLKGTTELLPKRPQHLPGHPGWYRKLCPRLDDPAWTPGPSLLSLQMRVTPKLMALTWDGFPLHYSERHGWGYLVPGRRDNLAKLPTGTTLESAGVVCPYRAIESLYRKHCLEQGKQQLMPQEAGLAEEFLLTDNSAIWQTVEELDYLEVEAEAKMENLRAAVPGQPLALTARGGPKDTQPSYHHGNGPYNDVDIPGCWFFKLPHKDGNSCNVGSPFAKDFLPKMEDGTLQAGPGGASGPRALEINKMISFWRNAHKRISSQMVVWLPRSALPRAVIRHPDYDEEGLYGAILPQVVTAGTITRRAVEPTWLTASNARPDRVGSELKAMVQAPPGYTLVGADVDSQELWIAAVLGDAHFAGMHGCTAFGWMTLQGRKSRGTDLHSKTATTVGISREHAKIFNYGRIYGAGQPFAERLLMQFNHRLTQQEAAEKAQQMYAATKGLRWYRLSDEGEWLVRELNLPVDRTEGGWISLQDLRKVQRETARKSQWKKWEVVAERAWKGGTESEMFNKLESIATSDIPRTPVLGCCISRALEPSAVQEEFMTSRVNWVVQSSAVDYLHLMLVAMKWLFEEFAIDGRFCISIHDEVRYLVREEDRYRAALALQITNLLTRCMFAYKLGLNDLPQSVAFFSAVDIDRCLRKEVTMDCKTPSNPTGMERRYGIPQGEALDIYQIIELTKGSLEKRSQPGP
The experiment in a line: Inhibition of DNA polymerase-gamma (unknown origin) assessed as incorporation of Br(d)UTP by colorimetric analysis.

Data set [13] can be described thus: Dissociation constant, pKa of the compound. The format is physicochemical.
In data set [14] the test system is HaCaT. The experiment in a line: Antiproliferative activity against human HaCaT cells assessed as DNA synthesis level after 24 hrs by thymidine incorporation assay. The data set is classed as functional, cell-based. The essentials:
as §3

With `CC(/C=C/C(C)=C/[C@@H]1Cc2nc(cs2)CCCCC(=O)O[C@@H](C)C/C(C)=C/C=C\C(=O)O1)=C\CN(C)C`, the selectivity ratio in data set [1] is 5. The IC50 in data set [2] is 11 nM; in [3], 9.8 nM; in [5], > 50 nM; in data set [6] it was 30 nM; in data set [8] it was 3 nM; in data set [9], 0.81 nM. The 50% inhibitory concentration (IC50) in data set [10] was found to be 4.5 nM; in data set [12], 3000 nM; in data set [14], 0.9 nM. Also, the values for the t1/2 in data set [4], in [7] and in [11] were 3.25 h, 13 h and 19.9 h, respectively. In addition, the pKa in data set [13] came out at 11.
